Measured values taken from ChEMBL document CHEMBL5257161, “Mycobacterium tuberculosis CitA activity is modulated by cysteine oxidation and pyruvate binding” (RSC Med Chem, 2023).

Target: T1, Putative citrate synthase 2 (Mycobacterium tuberculosis, UniProt P9WPD3)
T1 sequence (P9WPD3 whole entry): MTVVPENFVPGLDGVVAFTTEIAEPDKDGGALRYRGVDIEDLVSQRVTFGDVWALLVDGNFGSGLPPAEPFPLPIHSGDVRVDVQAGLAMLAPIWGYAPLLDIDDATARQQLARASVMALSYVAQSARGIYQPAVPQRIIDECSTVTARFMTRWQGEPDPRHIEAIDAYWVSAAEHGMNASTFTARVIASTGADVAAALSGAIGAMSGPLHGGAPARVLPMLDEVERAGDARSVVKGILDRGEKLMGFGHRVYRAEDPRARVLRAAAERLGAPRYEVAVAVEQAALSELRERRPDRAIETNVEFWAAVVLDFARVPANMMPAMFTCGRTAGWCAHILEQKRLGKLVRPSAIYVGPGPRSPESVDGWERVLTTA
Assay: Inhibition of Mycobacterium tuberculosis CitA expressed in Escherichia coli cell by UV spectrophotometric based analysis
How it was run: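 Michael acceptor compounds were added directly to the DTNB/OAA/AcCoA reaction with 10 nM CitA in 50 mM Tris pH 8.0 at 25 °C, read at 412 nm. The screen used 20 μM compound. Dose–response data were fitted to the Hill equation for apparent IC50. A control measured how fast the compounds react with reaction components.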

C=C1CC2(OC1=O)C(=O)Nc1ccc(I)cc12 (configuration not stated)
IC50: 6.6 µM

C=C1C(=O)OC2(C(=O)Nc3ccccc32)C1c1ccccc1 (configuration not stated)
IC50: 10.9 µM
